In brackets after ≈: the same amount, converted by molar mass. Activity calls are given as the source filed them. No cut-off for these calls is given here.
What was measured:
[1] = system: Leishmania donovani; assay: Antileishmanial activity against Leishmania donovani promastigotes after 48 hrs by Alamar blue assay; type: functional, organism-based
Outline: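 L. donovani promastigotes were grown in RPMI 1640 with 10% fetal calf serum at 26 C. A 3-day-old culture was diluted to 5 × 10^5 promastigotes/mL, and drug dilutions were made directly in the cell suspension. After 48 h at 26 C, growth was read by Alamar Blue fluorescence (ex 544/em 590 nm). IC50 and IC90 came from percent growth versus concentration curves.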

[2] = system: SK-MEL; assay: Cytotoxicity against human SKMEL cells by neutral red assay; type: functional, cell-based
Outline: (§1)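 Cells were seeded at 25,000 per well and incubated 24 h. Test samples were added at a range of concentrations, followed by a further 48 h incubation. Viable cells were quantified by Neutral Red uptake, and IC50 was read from dose curves of percent growth versus concentration.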

[3] = system: BT-549; assay: Cytotoxicity against human BT549 cells by neutral red assay; type: functional, cell-based; outline: as §1
[4] = system: SK-OV-3; assay: Cytotoxicity against human SK-OV3 cells by neutral red assay; type: functional, cell-based; outline: as §1
[5] = system: Vero; assay: Cytotoxicity against african green monkey Vero cells by neutral red assay; type: cell-based; conditions: chlorocebus sabaeus; outline: as §1
[6] = Cytotoxicity against pig LLC-PK11 cells by neutral red assay; type: cell-based; conditions: Sus scrofa; outline: as §1
[7] = system: Plasmodium falciparum; assay: Antimalarial activity against chloroquine-sensitive Plasmodium falciparum D6 by LDH release assay; type: functional, organism-based
Outline: (§2)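 Infected red cells (W2 or D6), 2% parasitemia, 2% hematocrit, in RPMI 1640 with 10% human serum and 60 µg/mL amikacin, exposed to serial sample dilutions. Incubated 72 h at 37 C under 90% N2/5% O2/5% CO2. Parasite LDH measured with Malstat reagent (30 min, room temperature), then NBT/PES 1 h in dark, stopped with 5% acetic acid, read at 650 nm. IC50 from dose-response curves.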

[8] = system: Plasmodium falciparum; assay: Antimalarial activity against chloroquine-resistant Plasmodium falciparum W2 by LDH release; type: functional, organism-based; outline: as §2
[9] = system: Candida albicans; assay: Antifungal activity against Candida albicans; type: functional, organism-based
Outline: (§3)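 Modified NCCLS broth microdilution. Samples in DMSO were serially diluted in 0.9% saline and tested in duplicate. Inocula were matched to the 0.5 McFarland standard by absorbance at 630 nm, then diluted in broth. Growth, solvent and media controls were included. Plates were read at 630 nm before and after incubation, and IC50 was taken from percent growth versus concentration.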

[10] = system: Cryptococcus neoformans; assay: Antifungal activity against Cryptococcus neoformans; type: functional, organism-based; outline: as §3
[11] = system: Aspergillus fumigatus; assay: Antifungal activity against Aspergillus fumigatus; type: functional, organism-based; outline: as §3
[12] = Selectivity index, ratio of IC50 for african green monkey (Cercopithecus aethiops) Vero cells to IC50 for Plasmodium falciparum D6; type: functional
Outline: (§4)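 The index is IC50 in Vero cells (Neutral Red, 48 h exposure) divided by IC50 against P. falciparum D6 or W2. For the parasite assay, infected erythrocytes at 2% parasitemia and 2% hematocrit in RPMI 1640 with 10% human serum were incubated 72 h at 37 C under 90% N2, 5% O2, 5% CO2. Parasite LDH was measured with Malstat plus NBT/PES at 650 nm.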

[13] = Selectivity index, ratio of IC50 for african green monkey (Cercopithecus aethiops) Vero cells to IC50 for Plasmodium falciparum W2; type: functional; outline: as §4
[14] = system: KB; assay: Cytotoxicity against human KB cells by neutral red assay up to 25 ug/mL; type: functional, cell-based; outline: as §1
[15] = system: SK-MEL; assay: Cytotoxicity against human SKMEL cells by neutral red assay up to 25 ug/mL; type: functional, cell-based; outline: as §1
[16] = system: SK-OV-3; assay: Cytotoxicity against human SK-OV3 cells by neutral red assay up to 25 ug/mL; type: functional, cell-based; outline: as §1
[17] = system: Vero; assay: Cytotoxicity against african green monkey Vero cells by neutral red assay up to 25 ug/mL; type: cell-based; conditions: chlorocebus sabaeus; outline: as §1
[18] = Cytotoxicity against pig LLC-PK11 cells by neutral red assay up to 25 ug/mL; type: cell-based, Sus scrofa; outline: as §1
[19] = system: BT-549; assay: Cytotoxicity against human BT549 cells by neutral red assay up to 25 ug/mL; type: functional, cell-based; outline: as §1
[20] = system: KB; assay: Cytotoxicity against human KB cells by neutral red assay; type: functional, cell-based; outline: as §1
[21] = system: Staphylococcus aureus; assay: Antibacterial activity against methicillin-resistant Staphylococcus aureus; type: functional, organism-based
Outline: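 Modified NCCLS broth microdilution. Samples in DMSO serially diluted in 0.9% saline, tested in duplicate. Inoculum set against 0.5 McFarland standard by absorbance at 630 nm, then diluted in broth. Growth, solvent and media controls included. Plates read at 630 nm before and after incubation. IC50 from percent growth vs concentration; MIC = lowest concentration with no detectable growth.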

Question: For `CC(C)C[C@@H]1C[C@@]2(CC[C@@H]3C[C@H]2C3(C)C)Oc2c(C=O)c(O)c(C=O)c(O)c21` [ROBUSTADIAL A], which IC50 [1] is on record?
Answer: 20 mg/L (≈ 51.7 µM)

Question: And the IC90 [1]?
Answer: 39 mg/L (≈ 101 µM)

Question: What about the IC50 [2] of the same compound?
Answer: > 25 mg/L

Question: What about the IC50 [3] of the same compound?
Answer: 19 mg/L (≈ 49.2 µM)

Question: And the IC50 [4]?
Answer: > 25 mg/L

Question: What about the IC50 [5] of the same compound?
Answer: 19 mg/L (≈ 49.2 µM)

Question: And the IC50 [6]?
Answer: 17 mg/L (≈ 44 µM)

Question: And the IC50 [7]?
Answer: 4.76 mg/L (≈ 12.3 µM)

Question: What about the IC50 [8] of the same compound?
Answer: 2.8 mg/L (≈ 7.24 µM)

Question: What about the Activity [9] of the same compound?
Answer: inactive

Question: And the Activity [10]?
Answer: inactive

Question: And the Activity [11]?
Answer: inactive

Question: And the Selectivity index [12]?
Answer: 4

Question: And the Selectivity index [13]?
Answer: 6.8

Question: And the Activity [14]?
Answer: inactive

Question: For `C[C@@H]1CC[C@H]2[C@@H](C)C(=O)O[C@@H]3O[C@@]4(C)CC[C@@H]1[C@]32OO4` [ARTEMISININ], which IC50 [7] is on record?
Answer: 0.014 mg/L (≈ 0.0496 µM)

Question: What about the IC50 [8] of the same compound?
Answer: 0.0075 mg/L (≈ 0.0266 µM)

Question: For `CC(C)C[C@H]1C[C@]2(CC[C@@H]3C[C@H]2C3(C)C)Oc2c(C=O)c(O)c(C=O)c(O)c21` [ROBUSTADIAL B], which IC50 [1] is on record?
Answer: 16 mg/L (≈ 41.4 µM)

Question: What about the IC90 [1] of the same compound?
Answer: 16 mg/L (≈ 41.4 µM)

Question: And the IC50 [3]?
Answer: 25 mg/L (≈ 64.7 µM)

Question: And the IC50 [7]?
Answer: 4.5 mg/L (≈ 11.6 µM)

Question: And the IC50 [8]?
Answer: 4.76 mg/L (≈ 12.3 µM)

Question: And the Activity [9]?
Answer: inactive

Question: What about the Activity [10] of the same compound?
Answer: inactive

Question: And the Activity [11]?
Answer: inactive

Question: What about the Selectivity index [12] of the same compound?
Answer: >5.6

Question: What about the Selectivity index [13] of the same compound?
Answer: >5.3

Question: What about the Activity [15] of the same compound?
Answer: inactive

Question: What about the Activity [14] of the same compound?
Answer: inactive

Question: What about the Activity [16] of the same compound?
Answer: inactive

Question: What about the Activity [17] of the same compound?
Answer: Not Active

Question: What about the Activity [18] of the same compound?
Answer: Not Active

Question: What does the source list for `CC(C)CC(=O)c1c(O)c(C=O)c(O)c2c1O[C@@]1(C)[C@H](CC[C@H]3[C@@H]1C3(C)C)C2`?
Answer: IC50 [1]: 5.5 mg/L (≈ 14.2 µM); IC90 [1]: 28 mg/L (≈ 72.4 µM); IC50 [2]: 25 mg/L (≈ 64.7 µM); IC50 [7]: 3.4 mg/L (≈ 8.8 µM); IC50 [8]: 2.7 mg/L (≈ 6.99 µM); Activity [9]: inactive; Activity [10]: inactive; Activity [11]: inactive; Selectivity index [12]: >7.4; Selectivity index [13]: >9.3; Activity [14]: inactive; Activity [19]: inactive; Activity [16]: inactive; Activity [17]: Not Active; Activity [18]: Not Active

Question: Which IC50 [1] does the source give for `CC(C)CC(=O)c1c(O)c(C=O)c2c(c1O)C[C@H]1C[C@H]3C[C@H](C3(C)C)[C@@]1(CCO)O2` here?
Answer: 9.5 mg/L (≈ 22.8 µM)

Question: And the IC90 [1]?
Answer: 33 mg/L (≈ 79.2 µM)

Question: And the IC50 [2]?
Answer: 25 mg/L (≈ 60 µM)

Question: What about the IC50 [20] of the same compound?
Answer: 20 mg/L (≈ 48 µM)

Question: And the IC50 [3]?
Answer: 18.5 mg/L (≈ 44.4 µM)

Question: And the IC50 [4]?
Answer: 25 mg/L (≈ 60 µM)

Question: And the IC50 [5]?
Answer: 20 mg/L (≈ 48 µM)

Question: And the IC50 [6]?
Answer: 25 mg/L (≈ 60 µM)

Question: And the IC50 [21]?
Answer: 1 mg/L (≈ 2.4 µM)

Question: And the MIC [21]?
Answer: 5 mg/L (≈ 12 µM)

Question: What about the Activity [9] of the same compound?
Answer: inactive

Question: And the Activity [10]?
Answer: inactive

Question: And the Activity [11]?
Answer: inactive

— ChEMBL document CHEMBL1143930, “S-Euglobals: biomimetic synthesis, antileishmanial, antimalarial, and antimicrobial activities” (Bioorg Med Chem, 2008)
